Results of several laboratories.
Each line is one published result; the experiments were not run side by side.

| SMILES | tested on | assay | system | setting | quantity | result |
| --- | --- | --- | --- | --- | --- | --- |
| COc1cc2nc(N3CCN(C(=O)C4COc5ccccc5O4)CC3)nc(N)c2cc1OC (stereo not shown) | SUNE1 | cell growth or viability, MTT | – | 48 h | IC50 | 8.89 µM |
| Cc1c(C(=O)O)ccc2c3n(nc12)[C@@H]1[C@H](C3)N(CC2CC2)[C@@]2(C(=O)Nc3cc(Cl)ccc32)[C@H]1c1cccc(Cl)c1F | UACC-812 | cell growth or viability | – | – | GI50 | 0.00119 µM |
| Cc1cc(/C=C/C#N)cc(C)c1Nc1ccnc(Nc2ccc(C#N)cc2)n1 | SUNE1 | cell growth or viability, MTT | – | 48 h | IC50 | 19.1 µM |
| CC(=O)N1N=C(c2ccc(NS(=O)(=O)c3ccc4oc(=O)ccc4c3)cc2)CC1c1ccc(Br)cc1 (stereo not shown) | Toxoplasma gondii | parasite growth, fluorescence | HS27 | 96 h, intracellular | IC50 | < 3.91 µg/mL |
| COc1cccc(/C=N/N2C(=O)c3ccccc3NC2c2cccc(OC)c2O)c1O (stereo not shown) | Mycolicibacterium smegmatis | microbial growth, broth dilution | ATCC700084 | 72 h | MIC | > 256 µg/mL |
| COc1cc(Cc2cnc(N)nc2N)cc(OC)c1OC | Toxoplasma gondii | parasite growth, fluorescence | HS27 | 96 h, intracellular | IC50 | 11.8 µg/mL |
| C[C@@H]1[C@H](O)[C@@H](C)/C=C/C=C/C=C/C=C/C=C/C=C/C=C/[C@H](O[C@@H]2O[C@H](C)[C@@H](O)[C@H](N)[C@@H]2O)C[C@@H]2O[C@](O)(C[C@@H](O)C[C@@H](O)[C@H](O)CC[C@@H](O)C[C@@H](O)CC(=O)O[C@H]1C)C[C@H](O)[C@H]2C(=O)O | Candida tropicalis | microbial growth, broth dilution | ATCC13803 | 24 h | MIC | 4 µg/mL |
| C=CC(=O)NC1CCN(c2ncc3ncnc(Nc4ccc(Oc5ccc6c(c5)ncn6C)c(C)c4)c3n2)CC1 | Panc1005 | cell growth or viability | – | – | EC50 | 0.0396 µM |
| NNC(=O)c1ccncc1 | Mycolicibacterium smegmatis | microbial growth, broth dilution | ATCC700084 | – | MIC | 117 µM |
| COC1=CC(=O)c2ccccc2C1=O | Candida tropicalis | microbial growth, broth dilution | ATCC13803 | 24 h | MIC | 12.5 µg/mL |
